Screening results (PubChem)
Yeast eIF2B – modulators of yeast eIF2B activity; S. cerevisiae eIF2B-epsilon R284H, GCN4-lacZ luminescence; inhibition, % at 25 µM (by protocol); actives 0.91% (n = 27,000);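 active = mutant luminescence inhibited past about 50% while wild type luminescence and mutant growth stay under set limits, limit read from the data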
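Times: 16 h growth with compound at 30 °C, 90 min Beta-Glo step; Assay system: yeast eIF2B-epsilon R284H mutant carrying GCN4–beta-galactosidase fusion; Measure: % inhibition of reporter signal and growth versus controls; Dosing: one concentration, 25 µM, 0.25% DMSO; Buffer or medium: YPD yeast growth medium; Measured by: Beta-Glo luminescence plus absorbance at 595 nm.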
Yeast growth tox – Compounds toxic to wild-type S. cerevisiae growth. actives 0.3% (n = 30,000). growth inhibition, % at 25 µM (by protocol). A595 turbidity, 16 h;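 active = mutant and wild-type yeast strains alike exhibit over 30% growth inhibition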;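 note: 0% = untreated cell controls and 100% = YPD media blanks without cells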
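Schedule: 16 h growth with compound, 30 °C. System: yeast, wild-type or eIF2Bepsilon-R284H mutant. Doses: one dose, 25 µM compound[…]. Buffer or medium: YPD. Signal: turbidity measured as absorbance at 595 nm. Read-out basis: growth inhibition (%) versus cell controls and blanks.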
* hit, by the source's call. Compounds with a hit are over-represented: about 1% of the library has one in this group of screens.

What do the screens show for `CCOC(=O)CN(C(=O)Cn1nnc2ccccc21)C(C(=O)NCCOC)c1ccccc1C` (centres undefined)?
Yeast eIF2B: 33; Yeast growth tox: -12

How did C=CCSc1nc(C)c(CC=C)c(=O)[nH]1 do in these assays?
Yeast eIF2B: -23

Results for CCC(Cc1ccccc1)NC(=O)CCn1cccc1 (centres undefined) ?
Yeast eIF2B: 4; Yeast growth tox: 6

Results for CC1(C)C(=O)N(OCc2ccccc2)C(C)(C)C(=O)N1OCc1ccccc1 ?
Yeast growth tox: 30

How did COC(=O)c1ccc(OCC(=O)c2ccccc2)cc1 do in these assays?
Yeast eIF2B: 23; Yeast growth tox: 5

Results for CS(=O)(=O)N(CC(=O)N1CCc2ccccc2C1)Cc1ccccc1 ?
Yeast eIF2B: 17; Yeast growth tox: 7

How did CCC(Sc1nc2ccccc2s1)C(=O)Nc1cc(C)on1 (centres undefined) do in these assays?
Yeast eIF2B: 27; Yeast growth tox: -1

How did CC1(C)CC(=O)C(/C=N/n2c(C(F)(F)F)nc3ccccc3c2=O)=C(O)C1 do in these assays?
Yeast eIF2B: 20; Yeast growth tox: 25

Results for O=C(C1CCCN(Cc2ccccc2)C1)N1CCc2ccccc2C1 (centres undefined) ?
Yeast eIF2B: -11; Yeast growth tox: -13

What do the screens show for `COc1ccccc1C1CC(c2ccc(Cl)cc2)Nc2ncnn21` (centres undefined)?
Yeast eIF2B: -19; Yeast growth tox: 5

How did COc1ccc(C(CC(=O)O)NC(=O)COc2ccc(C)cc2)cc1OC (centres undefined) do in these assays?
Yeast eIF2B: 20; Yeast growth tox: 7

Results for CCOC(=O)Cn1c(=O)c(-c2ccccc2NCc2ccccc2)nc2ccccc21 ?
Yeast eIF2B: 58*; Yeast growth tox: -30

How did CC(=O)c1cccc(NC(=O)CCS(=O)(=O)c2cccc3nsnc23)c1 do in these assays?
Yeast growth tox: 13

Results for O=C(c1cc2c(=O)oc3ccccc3c2s1)N1CCN(c2ccccn2)CC1 ?
Yeast eIF2B: -7; Yeast growth tox: -43

What do the screens show for `Nn1c(COc2cccc(Br)c2)nnc1SCC(=O)N1CCc2ccccc2C1`?
Yeast eIF2B: 50*; Yeast growth tox: 1

How did COC(=O)c1ccc(C(=O)OC)c(NC(=O)CN(c2ccc3c(c2)OCO3)S(C)(=O)=O)c1 do in these assays?
Yeast growth tox: -1

How did COc1ccc(N(C(=O)c2ccccc2OC(C)=O)C(C)C2CC2)cc1 (centres undefined) do in these assays?
Yeast eIF2B: 12; Yeast growth tox: 7

How did Cc1cc(C)c(C(=O)C2OC(=O)C(C)(C)C(=O)C2(C)C)c(C)c1 (centres undefined) do in these assays?
Yeast growth tox: -2

What do the screens show for `COc1cc(OC)cc(-n2nc(C(=O)N3CC(C)CC(C)C3)c3ccccc3c2=O)c1` (centres undefined)?
Yeast eIF2B: -18; Yeast growth tox: -5

Results for Cc1csc(NC(=O)CSc2nc(C)cs2)n1 ?
Yeast eIF2B: 16; Yeast growth tox: 10

What do the screens show for `COc1cc(S(=O)(=O)Nc2ccccn2)ccc1F`?
Yeast growth tox: 11

Results for COc1ccc(C2N(S(=O)(=O)c3ccccc3)CCN2S(=O)(=O)c2ccc(C)cc2)cc1 (centres undefined) ?
Yeast growth tox: 23

How did O=C(CC1CCCC1)Nc1ccc2c(c1)CCC2 do in these assays?
Yeast eIF2B: 11; Yeast growth tox: 2

How did COc1ccccc1-c1c(C#N)c(SCC(=O)N2CCCC2)nc(C)c1C(N)=O do in these assays?
Yeast eIF2B: -2; Yeast growth tox: 2

What do the screens show for `CCOC(=O)C1CCCN(C(=O)c2cc3c(C)nc4ccccc4c3o2)C1` (centres undefined)?
Yeast eIF2B: 65*; Yeast growth tox: -27

How did Cc1cc(C)n(-c2cc(=O)n(C)c(=O)n2C)n1 do in these assays?
Yeast eIF2B: 51*; Yeast growth tox: -3

What do the screens show for `CCOC(=O)N1CCN(C(=O)c2ccc(N3CCCC3=O)cc2)CC1`?
Yeast eIF2B: 56*; Yeast growth tox: 1

How did Cc1ccc(Cn2nnc3c(=O)n(CC(=O)N4CCCc5ccccc54)cnc32)cc1 do in these assays?
Yeast eIF2B: -4; Yeast growth tox: 9

What do the screens show for `COc1ccccc1CNC(=O)CN(c1ccc(C)cc1)S(=O)(=O)c1c(C)nn(C)c1C`?
Yeast eIF2B: 51*; Yeast growth tox: 7

How did COc1ccc(-c2csc(NC(=O)C3CCCCN3S(=O)(=O)c3ccccc3)n2)cc1 (centres undefined) do in these assays?
Yeast eIF2B: -91; Yeast growth tox: -23

What do the screens show for `O=C(NC1CCCCC1)c1ccc(S(=O)(=O)N2CCCC2)cc1`?
Yeast eIF2B: 40; Yeast growth tox: 35*

How did CCOc1ccc2nc(SCC(=O)N(C)C)[nH]c2c1 do in these assays?
Yeast eIF2B: 19; Yeast growth tox: 20

What do the screens show for `CCOC(=O)C1(CCSC)NC(c2ccco2)C2C(=O)N(C)C(=O)C21` (centres undefined)?
Yeast eIF2B: 72*; Yeast growth tox: -14

How did Cc1nn(-c2ccccc2)c2c1C(c1c(C)[nH]c(C#N)c1C)C(C#N)=C(N)O2 (centres undefined) do in these assays?
Yeast eIF2B: 53*; Yeast growth tox: -7

Results for CCCc1nc2ccc(NC(=O)c3ccco3)cc2c(=O)n1Cc1ccccc1Cl ?
Yeast eIF2B: 16; Yeast growth tox: -39

Results for CCOC(=O)C1=C(C)NC(SCc2cc(=O)[nH][nH]2)=C(C#N)C1c1cccs1 (centres undefined) ?
Yeast eIF2B: 56*; Yeast growth tox: -6

Results for CCOC(=O)C(C(=O)OCC)C(C(=O)OCC)N1CCOCC1 (centres undefined) ?
Yeast eIF2B: 5; Yeast growth tox: 33*

How did c1ccc(SCc2nc(-c3ccccn3)no2)cc1 do in these assays?
Yeast eIF2B: 64*; Yeast growth tox: 18

What do the screens show for `COCCCNC(=O)CSC1=Nc2ccccc2C2=NC(CC(=O)NCc3ccccc3)C(=O)N12` (centres undefined)?
Yeast eIF2B: 38; Yeast growth tox: 4

How did C=CCOC(=O)C1=C(C)Nc2ncnn2C1c1cccs1 (centres undefined) do in these assays?
Yeast eIF2B: 23; Yeast growth tox: 29

How did COc1ccccc1NC(=O)Oc1ccc(C(C)=O)cc1 do in these assays?
Yeast eIF2B: 14; Yeast growth tox: -4

What do the screens show for `O=C(Nc1ccccc1N1CCN(C(=O)c2ccccc2)CC1)c1cc2ccccc2o1`?
Yeast eIF2B: 50*; Yeast growth tox: -30

What do the screens show for `N/C(Cc1cccs1)=N\OC(=O)COc1ccc(Cl)cc1Cl`?
Yeast growth tox: 24

How did CCCNC(=O)c1ccccc1NC(=O)CN(c1ccccc1OCC)S(C)(=O)=O do in these assays?
Yeast eIF2B: -2; Yeast growth tox: 1

How did COC(=O)c1cc(Br)c(=O)n(-c2ccccc2F)c1 do in these assays?
Yeast eIF2B: -15; Yeast growth tox: -16

How did CCOC(=O)N1CCN(c2nc(N(c3ccccc3)c3ccccc3)nc(-n3ccnc3)n2)CC1 do in these assays?
Yeast eIF2B: -24; Yeast growth tox: 48*

Results for CC(C)CCNC(=O)C(c1ccncc1)N(Cc1cccs1)C(=O)Cn1nnc(-c2ccc(F)cc2)n1 (centres undefined) ?
Yeast eIF2B: 11; Yeast growth tox: -6

Results for N#CC(C(=O)OC1CCCCC1)c1nc2ccccc2nc1N1CCOCC1 (centres undefined) ?
Yeast eIF2B: 51*; Yeast growth tox: -13

Results for O=C(c1ccc(Br)o1)N1CCCc2ccccc21 ?
Yeast eIF2B: 53*; Yeast growth tox: -17

Results for Cn1c(Cc2ccccc2)nnc1SCC(=O)c1cccs1 ?
Yeast eIF2B: 9; Yeast growth tox: 1

Results for COC(=O)c1cc2occc2n1CC(=O)Nc1cc(OC)cc(OC)c1 ?
Yeast eIF2B: 7; Yeast growth tox: -27

Results for COc1ccc(CC(=O)Nc2ccc(S(=O)(=O)Nc3cc(C)on3)cc2)cc1 ?
Yeast eIF2B: 14; Yeast growth tox: 12
